One compound from ChEMBL document CHEMBL5715946 (Chem Biol, 2010) can be followed below.

Test [1] has as its system Antioxidant response element. The test can be described thus: Induction of ARE-mediated GST Ya mRNA expression in MIF siRNA transfected rat H9c2 cells at 3 uM measured after 24 hrs in presence of rat MIF by RT-qPCR analysis. The format is cell-based. In a few lines:
(§1)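 H9c2 cells transfected with MIF siRNA or control siRNA (100 nM, Oligofectamine), then treated with 3 μM compound with or without 0.8 μM rMIF for 24 hr. GST Ya and HO-1 mRNA by real-time qPCR; mean ± SD, n = 3. MIF effect on drug efficacy tested by Aspin-Welch test.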
(In general: In qPCR the cycle at which signal appears reflects the starting amount.)

The nature of test [2]: Upregulation of UDP glucuronosyltransferase, exon 1 gene expression in serum-deprived neonatal Wistar rat cardiomyocyte at 0.37 uM incubated for 21 hrs by microarray analysis relative to control. The format is functional, Cardiac muscle cell. In a few lines: (§2)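 Primary neonatal rat cardiomyocytes cultured with or without 0.37 μM compound in serum-free medium for 21 hr. Total RNA profiled on the rat genome U34A GeneChip array (about 7000 known genes).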

Test [3] deals with Antioxidant response element. The test can be described thus: Induction of rat ARE activity expressed in MIF-stimulated rat H9c2 cells assessed as increase in ARE luciferase activity at 1 uM measured after 24 hrs by steady-glo luciferase Assay. The format is cell-based. In a few lines:
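H9c2 cells transiently transfected with pGL3-ARE-Luc (rat GST Ya ARE) or mutant-ARE control plasmid, then treated with rMIF with or without 1 μM compound for 24 hr. Luciferase by Steady-Glo; mean ± SD, n = 4.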

Test [4] deals with T1, Macrophage migration inhibitory factor (Homo sapiens, UniProt P14174).
T1 sequence (P14174 whole entry): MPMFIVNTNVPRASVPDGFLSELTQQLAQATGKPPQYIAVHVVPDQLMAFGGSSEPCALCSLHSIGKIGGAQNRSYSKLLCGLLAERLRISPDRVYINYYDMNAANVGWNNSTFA
The test can be described thus: Binding affinity to BTZO-12 sensor chip immobilized human MIF expressed in Escherichia coli BL21 (DE3) by SPR analysis. In short, it runs like this:
(§3)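 Sensor chip carrying immobilized BTZO-12; MIF (wild type or point mutants) passed over it and specific binding monitored by surface plasmon resonance.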
A general note: In SPR one partner is held on a chip, and binding of the other changes the refractive index at the surface.

A short description of test [5]: Upregulation of glutathione S-transferase Ya subunit gene expression in serum-deprived neonatal Wistar rat cardiomyocyte at 0.37 uM incubated for 21 hrs by microarray analysis relative to control. The format is functional, Cardiac muscle cell. In short, it runs like this: (§4)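 Primary neonatal rat cardiomyocytes, isolated by proteinase digestion with preplating to deplete nonmyocytes, cultured in serum-free medium with or without 0.37 μM compound for 21 hr. Total RNA was recovered and global expression profiled on an Affymetrix GeneChip rat genome U34A array (about 7000 known genes). Change is relative to untreated cells.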

Test [6] in a line: Upregulation of Fischer 344 GST Yc subunit gene expression in serum-deprived neonatal Wistar rat cardiomyocyte at 0.37 uM incubated for 21 hrs by microarray analysis relative to control. It counts as functional, Cardiac muscle cell. In a few lines:
as §2

The test system of test [7] is Antioxidant response element. Kind of test: Induction of rat ARE activity expressed in rat H9c2 cells assessed as increase in ARE luciferase activity measured after 24 hrs by steady-glo luciferase Assay. The format is cell-based. In short, it runs like this: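 H9c2 cells transiently transfected with pGL3-ARE-Luc or pGL3-mARE-Luc, compound exposure 24 hr, luciferase read by Steady-Glo. MEC2.0 is the concentration giving a doubling of luciferase activity. Mean ± SD, n = 4.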

Test [8] has as its system Antioxidant response element. Kind of test: Induction of ARE-mediated HO-1 mRNA expression in MIF siRNA transfected rat H9c2 cells at 3 uM measured after 24 hrs in presence of rat MIF by RT-qPCR analysis. It counts as cell-based. In a few lines:
as §1

A short description of test [9]: Upregulation of glutathione S-transferase Yc1 subunit gene expression in serum-deprived neonatal Wistar rat cardiomyocyte at 0.37 uM incubated for 21 hrs by microarray analysis relative to control. The format is functional, Cardiac muscle cell. In a few lines:
as §4

For test [10], the system named is Antioxidant response element. The test can be described thus: Induction of ARE activity in serum-deprived neonatal Wistar rat cardiomyocytes assessed as increase in HO-1 expression up to 400 nM measured after 24 hrs by Western blot analysis. It counts as cell-based. The conditions noted are these: Cardiomyocyte. In a few lines:
(§5)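 Neonatal rat cardiomyocytes exposed to samples or vehicle in M-199 with 1% penicillin-streptomycin, no serum, for 24 hr. GST Ya and HO-1 mRNA measured by real-time qPCR (mean ± SD, n = 3); protein by western blot with β-actin as control.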
For orientation: A western blot detects proteins with antibodies after separation by electrophoresis.

The target of test [11] is Macrophage migration inhibitory factor (Rattus norvegicus) (UniProt P30904). The test can be described thus: Induction of MIF-stimulated ARE activity in rat H9c2 cells assessed as increase in HO-1 expression at 3 uM incubated for 6 hrs by RT-qPCR analysis. The format is cell-based.
A short description of test [12]: Upregulation of 3-methylcholanthrene-inducible UDP-glucuronosyltransferase gene expression in serum-deprived neonatal Wistar rat cardiomyocyte at 0.37 uM incubated for 21 hrs by microarray analysis relative to control. The format is functional, Cardiac muscle cell. In a few lines:
as §2

Test [13] deals with Macrophage migration inhibitory factor (Rattus norvegicus) (UniProt P30904). Kind of test: Binding affinity to BTZO-12 sensor chip immobilized recombinant rat MIF expressed in Escherichia coli BL21 (DE3) at pH 7.3 by SPR analysis. In a few lines:
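SPR on a BTZO-12-type sensor chip with purified recombinant rat MIF, binding compared at pH 6.0 and pH 7.3.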

Test [14] in a line: Upregulation of glutathione S-transferase Y(b) subunit gene expression in serum-deprived neonatal Wistar rat cardiomyocyte at 0.37 uM incubated for 21 hrs by microarray analysis relative to control. It counts as functional, Cardiac muscle cell. In a few lines:
as §4

The species entered for another test is Homo sapiens. Kind of test: Binding affinity to BTZO-12 sensor chip immobilized recombinant human N-terminal His-tagged MIF C59S mutant expressed in Escherichia coli BL21 (DE3) by SPR analysis. In short, it runs like this:
as §3

The subject of another test is Cardiac muscle cell. Kind of test: Cytoprotective activity against serum deprivation-induced neonatal Wistar rat cardiomyocyte death assessed as increase in cell viability measured after 4 days by WST-8 assay. The format is functional. In short, it runs like this: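 Primary neonatal rat cardiomyocytes were isolated by proteinase digestion, with preplating to remove adherent non-myocytes. Death was induced by serum deprivation at low density (3×10^5 cells/ml) for 4 days with compound present. Viability was read by WST-8. MEC1.5 is the concentration giving a 50% rise in viability. n = 3.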

The test system of test [15] is Antioxidant response element. The test can be described thus: Induction of ARE activity in serum-deprived neonatal Wistar rat cardiomyocytes assessed as increase in GST Ya expression up to 400 nM measured after 24 hrs by Western blot analysis. It counts as cell-based. The conditions noted are these: Cardiomyocyte. In a few lines: as §5
A short description of test [16]: Upregulation of glutathione reductase gene expression in serum-deprived neonatal Wistar rat cardiomyocyte at 0.37 uM incubated for 21 hrs by microarray analysis relative to control. It counts as functional, Cardiac muscle cell. In short, it runs like this: as §4
Test [17] has as its target T2, Glutathione S-transferase alpha-1 (Rattus norvegicus) (UniProt P00502).
T2 sequence (whole entry): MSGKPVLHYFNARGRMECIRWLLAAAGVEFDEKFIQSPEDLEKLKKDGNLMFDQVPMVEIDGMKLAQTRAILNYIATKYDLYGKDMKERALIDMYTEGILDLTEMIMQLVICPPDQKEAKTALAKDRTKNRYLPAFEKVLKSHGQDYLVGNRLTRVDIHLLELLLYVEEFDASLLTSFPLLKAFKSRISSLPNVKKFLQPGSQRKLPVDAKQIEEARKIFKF
Kind of test: Binding affinity to rat N-terminal 6His-tagged truncated GST Ya expressed in Escherichia coli BL21 (DE3) at 400 nM incubated for 6 hrs using labelled compound by scintillation proximity assay. In short, it runs like this: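 Scintillation proximity assay: 6His-tagged protein (hMIF, rat GST Ya or rat VILIP3) captured on copper His-tag SPA beads with [3H]-BTZO-1; emitted light counted on a microplate scintillation counter. Mean of n = 2.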

Activity calls are given as the source filed them. The rule behind the calls is not given here.

Sequence of Macrophage migration inhibitory factor (Rattus norvegicus) (P30904 2-115 limits assumed): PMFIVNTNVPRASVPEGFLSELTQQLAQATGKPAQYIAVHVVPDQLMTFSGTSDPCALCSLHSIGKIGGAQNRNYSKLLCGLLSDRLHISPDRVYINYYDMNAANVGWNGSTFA

For the compound `O=c1nc(-c2ccccn2)sc2ccccc12` [BTZO-1], the outcome in [1], in test [3], in [8], in [10], in test [11] and in test [13] was Active. The result (in the test listed under Homo sapiens; in test [15]) was Active. Moreover, the “fold change (FC)” value in test [2] is reported as 5; in test [5], 12; in test [6], 2.3; in test [9], 2.1; in test [12] it was 2.1; in test [14], 2.5. Besides, in test [16], the “fold change (FC)” value amounted to 4.4. Moreover, the dissociation constant Kd (usually a measure of binding affinity in units of concentration) in test [4] is 0.088 µM. Also, the Activity result (in test [7]; in the test on Cardiac muscle cell (time 4.0 day)) was “Dose-Dependent Effect” throughout. Also, the MEC2 in test [7] stood at 0.82 µM. Besides, in the test on Cardiac muscle cell (time 4 day), the MEC1.5 stood at 16 nM. Also, the result in test [17] was inactive.
